# In ChEMBL document CHEMBL1145493, “Exposure-response analyses of tigecycline efficacy in patients with complicated skin and skin-structure infections” (Antimicrob Agents Chemother, 2007):
# How the values were obtained:
# [1] = AUC at 24 hrs steady state in patient with complicated skin and skin structure infection at 50 mg loading dose followed by 25 mg every 12 hrs; type: ADME, organism-based; design: time < 24 hr, dose 50 mg; details: human, plasma
# How it was run: (§1)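 Tigecycline given i.v. for 7 to 14 days. Levels were measured by validated LC-MS/MS (LLOQ 10 ng/ml). Steady-state AUC24 was derived from a population PK model in evaluable patients pooled from three trials.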
# [2] = AUC at 24 hrs steady state in patient with complicated skin and skin structure infection at 100 mg loading dose followed by 50 mg every 12 hrs; type: ADME, organism-based; design: dose 100 mg, time < 24 hr; details: human, plasma; how it was run: as §1
# [3] = AUC (24 hrs)/MIC in patient with baseline skin pathogens at 50 mg loading dose followed by 25 mg every 12 hrs; type: ADME, cell-free; details: human, plasma
# How it was run: (§2)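 Per-patient ratio of model-derived steady-state AUC24 to the MIC of the baseline pathogen. The AUC24 came from population PK analysis of serum LC-MS/MS levels sampled predose and at 1, 3 and 6 h. MICs were set centrally by CLSI broth dilution in fresh media on isolates taken at baseline, with i.v. dosing over 7 to 14 days.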
# [4] = AUC (24 hrs)/MIC in patient with baseline skin pathogens at 100 mg loading dose followed by 50 mg every 12 hrs; type: ADME, cell-free; details: human, plasma; how it was run: as §2
# Enterococcus faecalis = test: Antibacterial activity against Enterococcus faecalis; type: functional
# How it was run: (§3)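 MICs for baseline pathogens isolated from patients with complicated skin and skin-structure infections. Isolates went to a central laboratory for identification and susceptibility testing by CLSI broth dilution in fresh media.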
# Enterococcus faecium = test: Antibacterial activity against Enterococcus faecium; type: functional; how it was run: as §3
# Staphylococcus aureus = test: Antibacterial activity against Staphylococcus aureus; type: functional
# How it was run: (§4)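 Baseline isolates from cSSSI patients in three pooled tigecycline trials (one phase 2, two phase 3) were identified and susceptibility-tested at a central laboratory. MICs were determined by broth dilution in fresh media following Clinical and Laboratory Standards Institute guidelines.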
# Streptococcus agalactiae = test: Antibacterial activity against Streptococcus agalactiae; type: functional; how it was run: as §3
# Streptococcus anginosus = test: Antibacterial activity against Streptococcus anginosus; type: functional; how it was run: as §3
# [5] = tested on: Streptococcus constellatus; test: Antibacterial activity against Streptococcus constellatus; type: functional; how it was run: as §3
# [6] = tested on: Streptococcus dysgalactiae; test: Antibacterial activity against Streptococcus dysgalactiae; type: functional; how it was run: as §3
# [7] = tested on: Streptococcus dysgalactiae subsp. equisimilis; test: Antibacterial activity against Streptococcus equisimilis; type: functional; how it was run: as §3
# [8] = tested on: Streptococcus intermedius; test: Antibacterial activity against Streptococcus intermedius; type: functional; how it was run: as §3
# Streptococcus pyogenes = test: Antibacterial activity against Streptococcus pyogenes; type: functional; how it was run: as §3
# [9] = tested on: Acinetobacter calcoaceticus; test: Antibacterial activity against Acinetobacter calcoaceticus; type: functional; how it was run: as §3
# Acinetobacter baumannii = test: Antibacterial activity against Acinetobacter baumannii; type: functional; how it was run: as §4
# [10] = tested on: Acinetobacter haemolyticus; test: Antibacterial activity against Acinetobacter haemolyticus; type: functional; how it was run: as §3
# Klebsiella pneumoniae = test: Antibacterial activity against Klebsiella pneumoniae; type: functional; how it was run: as §4
# Proteus mirabilis = test: Antibacterial activity against Proteus mirabilis; type: functional; how it was run: as §3
# Pseudomonas aeruginosa = test: Antibacterial activity against Pseudomonas aeruginosa; type: functional; how it was run: as §4
# Serratia marcescens = test: Antibacterial activity against Serratia marcescens; type: functional; how it was run: as §3
# Citrobacter koseri = test: Antibacterial activity against Citrobacter koseri; type: functional; how it was run: as §3
# Citrobacter freundii = test: Antibacterial activity against Citrobacter freundii; type: functional; how it was run: as §3
# Enterobacter cloacae = test: Antibacterial activity against Enterobacter cloacae; type: functional; how it was run: as §4
# Escherichia coli = test: Antibacterial activity against Escherichia coli; type: functional; how it was run: as §4
# Klebsiella oxytoca = test: Antibacterial activity against Klebsiella oxytoca; type: functional; how it was run: as §3
structure (smiles),measurement,setting,value
CN(C)c1cc(NC(=O)CNC(C)(C)C)c(O)c2c1C[C@H]1C[C@H]3[C@H](N(C)C)C(O)=C(C(N)=O)C(=O)[C@@]3(O)C(O)=C1C2=O [TIGECYCLINE],AUC at 24 h,[1],2660 ng·h/mL
same,AUC at 24 h,[2],5390 ng·h/mL
same,RatioAUC/MIC,[3],13.3
same,RatioAUC/MIC,[4],32.5
same,MIC,Enterococcus faecalis,0.12 µg/mL
same,MIC,Enterococcus faecium,0.06 µg/mL
same,MIC,Staphylococcus aureus,0.06 µg/mL
same,MIC,Streptococcus agalactiae,0.06 µg/mL
same,MIC,Streptococcus anginosus,0.06 µg/mL
same,MIC,[5],0.12 µg/mL
same,MIC,[6],0.12 µg/mL
same,MIC,[7],0.06 µg/mL
same,MIC,[8],0.06 µg/mL
same,MIC,Streptococcus pyogenes,0.06 µg/mL
same,MIC,[9],0.25 µg/mL
same,MIC,Acinetobacter baumannii,0.25 µg/mL
same,MIC,[10],0.5 µg/mL
same,MIC,Klebsiella pneumoniae,0.5 µg/mL
same,MIC,Proteus mirabilis,2 µg/mL
same,MIC,Pseudomonas aeruginosa,8 µg/mL
same,MIC,Serratia marcescens,1 µg/mL
same,MIC,Citrobacter koseri,0.5 µg/mL
same,MIC,Citrobacter freundii,0.5 µg/mL
same,MIC,Enterobacter cloacae,1 µg/mL
same,MIC,Escherichia coli,0.25 µg/mL
same,MIC,Klebsiella oxytoca,0.5 µg/mL
